In ChEMBL document CHEMBL4819119, “Design and evaluation of 1,2,3-dithiazoles and fused 1,2,4-dithiazines as anti-cancer agents” (Bioorg Med Chem Lett, 2021):
In brackets after ≈: the same amount, converted by molar mass.

Experiments:
[1] = test system: Staphylococcus aureus; assay: Antibacterial activity against Staphylococcus aureus; format: functional
[2] = test system: Enterococcus faecalis; assay: Antibacterial activity against Enterococcus faecalis; format: functional
[3] = test system: Listeria monocytogenes; assay: Antibacterial activity against Listeria monocytogenes; format: functional
[4] = test system: K562; assay: Cytotoxicity against human K562 cells; format: functional, cell-based
[5] = test system: L1210; assay: Cytotoxicity against mouse L1210 cells; format: functional, cell-based
[6] = test system: DU-145; assay: Cytotoxicity against human DU-145 cells; format: functional, cell-based
[7] = test system: Cryptococcus neoformans; assay: Antifungal activity against Cryptococcus neoformans; format: functional
[8] = test system: MCF7; assay: Cytotoxicity against human MCF7 cells assessed as reduction in cell viability incubated for 72 hrs by alamar blue assay; format: functional, cell-based; settings: MCF7, 72 h
Procedure, shortened: (§1)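 Cells seeded in 384-well plates and dosed 24 h after plating, in quadruplicate. Viability was read by alamarBlue fluorescence at 72 h. IC50 came from nonlinear regression as the mean of 4 replicates. Growth media carried 10% FBS and 1% pen/strep: UCH1/UCH2 in 4:1 IMDM:RPMI-1640 in gel-coated flasks; A431, PANC1 and WS1 in DMEM; DU145 and MCF7 in MEM; 5637 in RPMI-1640.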

[9] = test system: 5637; assay: Cytotoxicity against human 5637 cells assessed as reduction in cell viability incubated for 72 hrs by alamar blue assay; format: functional, cell-based; settings: Homo sapiens, 5637, 72 h; procedure, shortened: as §1
[10] = test system: DU-145; assay: Cytotoxicity against human DU-145 cells assessed as reduction in cell viability incubated for 72 hrs by alamar blue assay; format: functional, cell-based; settings: DU-145, 72 h; procedure, shortened: as §1
[11] = test system: PANC-1; assay: Cytotoxicity against human PANC1 cells assessed as reduction in cell viability incubated for 72 hrs by alamar blue assay; format: functional, cell-based; settings: PANC-1, 72 h; procedure, shortened: as §1
[12] = Cytotoxicity against human UCH1 cells assessed as reduction in cell viability incubated for 72 hrs by alamar blue assay; format: functional, cell-based; settings: UCH1, 72 h; procedure, shortened: as §1
[13] = Cytotoxicity against human UCH2 cells assessed as reduction in cell viability incubated for 72 hrs by alamar blue assay; format: functional, cell-based; settings: UCH2, 72 h; procedure, shortened: as §1
[14] = test system: A-431; assay: Cytotoxicity against human A-431 cells assessed as reduction in cell viability incubated for 72 hrs by alamar blue assay; format: functional, cell-based; settings: A-431, 72 h; procedure, shortened: as §1
[15] = Cytotoxicity against human WS1 cells assessed as reduction in cell viability incubated for 72 hrs by alamar blue assay; format: cell-based; settings: WS1, 72 h; procedure, shortened: as §1
[16] = test system: Feline immunodeficiency virus; assay: Antiviral activity against Feline immunodeficiency virus; format: functional, organism-based
[17] = test system: 5637; assay: Cytotoxicity against human 5637 cells assessed as reduction in cell viability incubated for 3 hrs by MTT assay; format: functional, cell-based; settings: Homo sapiens, 5637, 3 h
[18] = test system: PANC-1; assay: Cytotoxicity against human PANC1 cells assessed as reduction in cell viability incubated upto 72 hrs by MTT assay; format: functional, cell-based; settings: PANC-1, 72 h
[19] = biological target: T1, Neutral amino acid transporter B(0) (Homo sapiens, UniProt Q15758); assay: Inhibition of ASCT2 (unknown origin)
T1 sequence (Q15758 whole entry): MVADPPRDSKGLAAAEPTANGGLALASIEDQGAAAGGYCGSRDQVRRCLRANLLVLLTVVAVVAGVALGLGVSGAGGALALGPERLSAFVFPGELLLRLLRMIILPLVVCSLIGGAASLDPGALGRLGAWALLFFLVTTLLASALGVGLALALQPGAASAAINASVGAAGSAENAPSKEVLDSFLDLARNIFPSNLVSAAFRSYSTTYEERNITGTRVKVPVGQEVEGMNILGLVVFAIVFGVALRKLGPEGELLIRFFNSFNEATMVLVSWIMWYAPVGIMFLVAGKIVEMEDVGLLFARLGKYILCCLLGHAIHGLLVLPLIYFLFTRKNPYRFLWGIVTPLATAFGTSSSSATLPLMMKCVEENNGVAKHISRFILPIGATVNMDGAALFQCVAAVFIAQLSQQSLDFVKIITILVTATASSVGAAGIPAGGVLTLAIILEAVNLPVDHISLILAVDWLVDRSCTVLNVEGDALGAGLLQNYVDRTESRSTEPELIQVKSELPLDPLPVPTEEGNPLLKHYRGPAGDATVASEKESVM

Compound | IC50 [8] | IC50 [9] | IC50 [10] | IC50 [11] | IC50 [12] | IC50 [13] | IC50 [14] | IC50 [15] | other results
Clc1nss/c1=N\c1ccccc1 |  |  |  |  |  |  |  |  | MIC [1]: 16 µg/mL (≈ 70 µM); MIC [2]: 16 µg/mL (≈ 70 µM); MIC [3]: 16 µg/mL (≈ 70 µM)
N#Cc1cnn(CCc2ccccc2)c1/N=c1\ssnc1Cl |  |  |  |  |  |  |  |  | IC50 [4]: 3 µM; IC50 [5]: 5 µM
CC(=O)O[C@@]12CO[C@@H]1C[C@H](O)[C@@]1(C)C(=O)[C@H](O)C3=C(C)[C@@H](OC(=O)[C@H](O)[C@@H](NC(=O)OC(C)(C)C)c4ccccc4)C[C@@](O)([C@@H](OC(=O)c4ccccc4)[C@H]21)C3(C)C [DOCETAXEL ANHYDROUS] |  |  |  |  |  |  |  |  | IC50 [6]: 0.005 µM
N#Cc1ccccc1/N=c1\ssnc1Cl |  |  |  |  |  |  |  |  | MIC [7]: 8 µg/mL (≈ 31.5 µM)
COc1ccc(/N=c2\ssnc2Cl)cc1 |  |  |  |  |  |  |  |  | MIC [7]: 8 µg/mL (≈ 30.9 µM)
N#CSCCN1CCN(c2nss/c2=N\c2ccccc2)CC1 | 32 µM | 93 µM | 14 µM | 16 µM | 38 µM | 38 µM | > 100 µM | > 100 µM | 
Cc1cc(OC(F)(F)F)ccc1/N=c1\ssnc1Cl | 43 µM | 47 µM | 18 µM | 76 µM | 57 µM | 87 µM | > 100 µM | > 100 µM | 
CCOC(=O)c1c2n[se]sc-2c(Cl)c1Cl |  |  |  |  |  |  |  |  | EC50 [16]: 0.082 µM
Cc1ccc(Nc2nccc(N(C)c3ccc4c(C)n(C)nc4c3)n2)cc1S(N)(=O)=O [PAZOPANIB] |  |  |  |  |  |  |  |  | IC50 [17]: 15 µM
CN(CCN1CCN(c2nssc2=O)CC1)c1ccccc1 | 2.2 µM | 12 µM | 4.4 µM | 21 µM | 12 µM | 17 µM | 17 µM | 20 µM | 
Clc1nss/c1=N\c1cc(-c2ccccc2)nn1Cc1ccccc1 | 30 µM | 16 µM | 14 µM | 18 µM | 30 µM | 52 µM | > 100 µM | > 100 µM | 
Clc1nss/c1=N\c1ccc(OCc2ccccc2)cc1 | 50 µM | 13 µM | 45 µM | > 100 µM | 44 µM | > 100 µM | > 100 µM | > 100 µM | 
Clc1nss/c1=N\c1ccc2c(c1)OCO2 | 19 µM | 32 µM | 17 µM | 24 µM | 28 µM | 22 µM | 95 µM | 84 µM | 
CCOC(=O)c1c2nssc-2c(Cl)c1Cl |  |  |  |  |  |  |  |  | EC50 [16]: 0.31 µM
N#Cc1cc(Br)ccc1/N=c1\ssnc1N1CCN(CCCl)CC1 | 4.1 µM | 8 µM | 15 µM | 18 µM | 32 µM | 23 µM | > 100 µM | > 100 µM | 
Clc1nss/c1=N\c1ccc(Br)cc1 | 11 µM | 36 µM | 48 µM | 35 µM | 43 µM | 51 µM | > 100 µM | > 100 µM | 
Cc1nn(C)c2c1SSC(C#N)=N2 | > 100 µM | 81 µM | 40 µM | > 100 µM | > 100 µM | > 100 µM | > 100 µM | > 100 µM | 
Clc1nss/c1=N\c1nccs1 | 45 µM | 15 µM | 8.1 µM | 24 µM | 10 µM | 22 µM | 17 µM | 24 µM | 
Cc1cc(/N=c2\ssnc2Cl)n[nH]1 | 18 µM | 20 µM | 14 µM | 27 µM | 33 µM | 18 µM | 69 µM | 40 µM | 
FC(F)(F)Oc1ccc(/N=c2\ssnc2Cl)cc1Br | 73 µM | 36 µM | 52 µM | > 100 µM | 34 µM | 85 µM | 100 µM | > 100 µM | 
Cc1[nH]c2ccccc2c1CCNCc1ccc(/C=C/C(=O)NO)cc1 [PANOBINOSTAT] |  |  |  |  |  |  |  |  | IC50 [18]: 1 µM
CC.FC(F)(F)Oc1ccc(/N=c2\ssnc2Cl)cc1Cl | 88 µM | 33 µM | 32 µM | > 100 µM | > 100 µM | 43 µM | > 100 µM | > 100 µM | IC50 [19]: 8.1 µM
